Data on 31 molecules can be found in ChEMBL document CHEMBL1138932, “Synthesis and anti-hepatitis B virus activity of novel benzimidazole derivatives” (J Med Chem, 2006).

Assay [1] concerns HepG2. As to the kind of experiment: Selectivity index, CC50 for HepG2.2.15 cells/IC50 for HBV. The assay is classed as functional. Put shortly: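 Ratio CC50/IC50. CC50 is the concentration giving 50% extinction of HepG 2.2.15 cells. IC50 is the concentration giving 50% inhibition of cytoplasmic HBV-DNA synthesis.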
For assay [2], the system named is Hepatitis B virus. As to the kind of experiment: Inhibition of HBV DNA replication. The assay is classed as functional, organism-based. In a few lines: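 Antiviral assay in HepG 2.2.15 cells; read-out is cytoplasmic HBV-DNA synthesis. IC50 is the concentration giving 50% inhibition of HBV DNA synthesis.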
For assay [3], the system named is HepG2. As to the kind of experiment: Cytotoxicity against HepG2.2.15 cells. The assay is classed as functional. The settings on record: Homo sapiens. Put shortly:
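HepG 2.2.15 cells exposed to compound; CC50 taken as the concentration required for 50% extinction of the cells.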

Calls of active or inactive are those of the source. The rule behind the calls is not given here.

One may read the IC50 as the concentration at which inhibition is half-maximal. High values mean weaker potency, low ones greater potency. A word on the CC50: it is the concentration that lowers cell viability or growth by half. Read a high CC50 as lower toxicity to the cells. With `O=C1c2ccccc2C(=O)N1CCc1nc2cc(F)c(F)cc2n1S(=O)(=O)c1ccc(C(F)(F)F)cc1`, the Selectivity index in assay [1] is recorded as 3. Also, half-maximal inhibition in assay [2] (IC50) was put at 3.2 µM. The CC50 in assay [3] was 11 µM.

Consider `CC(C)c1ccc(S(=O)(=O)n2c(CCN3C(=O)c4ccccc4C3=O)nc3cc(Cl)c(Cl)cc32)cc1`, for which the Selectivity index in assay [1] was determined as 24. The molecule further showed an IC50 in assay [2] of 0.7 µM. The CC50 in assay [3] came out at 17 µM.

In assay [1], `Cc1ccc(Cn2c(CCN)nc3cc(Cl)c(Cl)cc32)cc1` came in with a Selectivity index of 3. For the same molecule, in assay [2], the IC50 is 1.4 µM. In assay [3], this molecule gave a CC50 of 4 µM.

With `Cn1c(CCC2CCCCC2)nc2cc(Cl)c(Cl)cc21`, in assay [1], the Selectivity index was greater than 27. In assay [2], this molecule showed an IC50 of 18.5 µM. The same molecule returned a CC50 in assay [3] greater than 500 µM.

With `Nc1ccn([C@@H]2CS[C@H](CO)O2)c(=O)n1` [LAMIVUDINE], in assay [1], the Selectivity index is reported as greater than 2632. Also, the IC50 in assay [2] amounted to 0.38 µM. Further, the CC50 in assay [3] was greater than 1000 µM.

Consider `O=C1c2ccccc2C(=O)N1CCc1nc2cc(Cl)c(Cl)cc2n1S(=O)(=O)c1ccc([N+](=O)[O-])cc1`, for which the Selectivity index in assay [1] turned out to be 4. In assay [2], the IC50 was 50.2 µM. In assay [3], the CC50 was 181 µM.

Take `O=C1c2ccccc2C(=O)N1CCc1nc2cc(Cl)c(Cl)cc2[nH]1`: the Selectivity index in assay [1] is listed as 1. Also, 300 µM corresponded to half-maximal inhibition in assay [2] (IC50). The CC50 in assay [3] was found to be 330 µM.

For the molecule `O=C1c2ccccc2C(=O)N1CCc1nc2cc(F)c(F)cc2n1S(=O)(=O)c1ccccc1[N+](=O)[O-]`, the Selectivity index in assay [1] worked out at 120. In assay [2], this molecule had an IC50 of 0.64 µM. In assay [3], the CC50 was found to be 77 µM.

Take `Cc1ccc(C(=O)n2c(CCN3C(=O)c4ccccc4C3=O)nc3cc(Cl)c(Cl)cc32)cc1`: the Selectivity index in assay [1] was greater than 19. For the same molecule, the midpoint of inhibition in assay [2], the IC50, lay at 53.2 µM. Moreover, the CC50 in assay [3] is greater than 1000 µM.

For `Cc1ccc(S(=O)(=O)n2c(CCN3C(=O)c4ccccc4C3=O)nc3cc(F)c(F)cc32)cc1`, the Selectivity index in assay [1] turned out to be 26. Besides, in assay [2], half-maximal inhibition (IC50) required 1.2 µM. The molecule also returned a CC50 in assay [3] of 31 µM.

In turn, `Cc1ccc(S(=O)(=O)n2c(CCN3Cc4ccccc4C3=O)nc3cc(Cl)c(Cl)cc32)cc1` returned a Selectivity index in assay [1] of 7. The IC50 in assay [2] turned out to be 3.4 µM. The same molecule displayed a CC50 in assay [3] of 23 µM.

In the case of `Nc1ncnc2c1ncn2CCOCP(=O)(O)O` [ADEFOVIR], the Selectivity index in assay [1] worked out at 156. In addition, the midpoint of inhibition in assay [2], the IC50, lay at 1.3 µM. In assay [3], this molecule had a CC50 of 203 µM.

With `O=C1c2ccccc2C(=O)N1CCc1nc2ccccc2n1S(=O)(=O)c1ccccc1`, the Selectivity index in assay [1] is listed as 13. This molecule also registered an IC50 in assay [2] of 2.2 µM. Further, the midpoint of cytotoxicity in assay [3], the CC50, lay at 28 µM.

As for `CCCc1nc2cc(Cl)c(Cl)cc2n1C`, in assay [1], the Selectivity index is 6. The same molecule displayed an IC50 in assay [2] of 3.9 µM. The midpoint of cytotoxicity in assay [3], the CC50, lay at 24.6 µM.

Take `O=C1c2ccccc2C(=O)N1CCc1nc2cc(F)c(F)cc2n1S(=O)(=O)c1cccc([N+](=O)[O-])c1`: in assay [1], the Selectivity index is listed as 71. For the same molecule, in assay [2], the IC50 worked out at 0.14 µM. The CC50 in assay [3] was found to be 10 µM.

As for `Cc1ccc(Cn2c(CCN3C(=O)c4ccccc4C3=O)nc3cc(Cl)c(Cl)cc32)cc1`, in assay [1], the Selectivity index is given as greater than 714. The molecule also registered an IC50 in assay [2] of 0.7 µM. Further, in assay [3], the CC50 is greater than 500 µM.

As for `Cc1ccc(S(=O)(=O)n2c(CCN3C(=O)c4ccccc4C3=O)nc3cc(Cl)c(Cl)cc32)cc1`, in assay [1], the Selectivity index was determined as 299. In assay [2], this molecule registered an IC50 of 2.9 µM. This molecule gave a CC50 in assay [3] of 867 µM.

Take `Cn1c(CCc2ccco2)nc2cc(Cl)c(Cl)cc21`: the outcome in assay [2] was inactive. Further, in assay [3], the CC50 was 5.9 µM.

Regarding `Cn1c(CCc2cccs2)nc2cc(Cl)c(Cl)cc21`, in assay [2], the outcome was inactive. In assay [3], this molecule had a CC50 of 16 µM.

For the molecule `Cn1c(CCN2C(=O)c3ccccc3C2=O)nc2cc(Cl)c(Cl)cc21`, the Selectivity index in assay [1] is greater than 1111. The same molecule yielded an IC50 in assay [2] of 0.9 µM. The CC50 in assay [3] is greater than 1000 µM.

Consider `Cn1c(CCC2CCCO2)nc2cc(Cl)c(Cl)cc21` (centres undefined), for which the Selectivity index in assay [1] is listed as 5. The molecule further came in with an IC50 in assay [2] of 10.3 µM. Moreover, the CC50 in assay [3] is 56 µM.

`Cc1ccc(S(=O)(=O)n2c(N3C(=O)c4ccccc4C3=O)nc3cc(Cl)c(Cl)cc32)cc1` returned a Selectivity index in assay [1] of 6. Half-maximal inhibition in assay [2] (IC50) required 19.4 µM. Also, half-maximal cytotoxicity in assay [3] (CC50) was put at 122 µM.

Molecule `Cc1ccc(S(=O)(=O)n2c(CCN3C(=O)C=CC3=O)nc3cc(Cl)c(Cl)cc32)cc1` returned a Selectivity index in assay [1] of 49. In assay [2], the IC50 is 0.68 µM. Further, the CC50 in assay [3] was found to be 33 µM.

In assay [1], `Cc1ccc(S(=O)(=O)n2c(CCCN3C(=O)c4ccccc4C3=O)nc3cc(Cl)c(Cl)cc32)cc1` showed a Selectivity index of 38. The midpoint of inhibition in assay [2], the IC50, lay at 0.34 µM. The same molecule displayed a CC50 in assay [3] of 13 µM.

In turn, `O=C1c2ccccc2C(=O)N1CCc1nc2ccccc2n1S(=O)(=O)c1cccc(C(F)(F)F)c1` showed a Selectivity index in assay [1] of 0.3. The same molecule showed an IC50 in assay [2] of 30.4 µM. In assay [3], this molecule came in with a CC50 of 10 µM.

With `Cn1c(CCc2ccccc2)nc2cc(Cl)c(Cl)cc21`, the result in assay [2] was inactive. The molecule further registered a CC50 in assay [3] of 15.3 µM.

In assay [1], `Cc1ccc(S(=O)(=O)n2c(CCN3C(=O)c4ccccc4C3=O)nc3ccccc32)cc1` came in with a Selectivity index of 75. This molecule also displayed an IC50 in assay [2] of 2.2 µM. The same molecule yielded a CC50 in assay [3] of 164 µM.

In assay [1], `COc1ccc(S(=O)(=O)n2c(CCN3C(=O)c4ccccc4C3=O)nc3cc(Cl)c(Cl)cc32)cc1` showed a Selectivity index of 26. Further, inhibition in assay [2] was half-maximal at 7.2 µM (IC50). In assay [3], this molecule had a CC50 of 189 µM.

As for `CS(=O)(=O)n1c(CCN2C(=O)c3ccccc3C2=O)nc2cc(Cl)c(Cl)cc21`, the outcome in assay [2] was inactive. In assay [3], this molecule showed a CC50 of 175 µM.

Take `Cn1c(CCc2ccncc2)nc2cc(Cl)c(Cl)cc21`: the Selectivity index in assay [1] turned out to be 8. Besides, the IC50 in assay [2] was found to be 4.6 µM. The molecule also returned a CC50 in assay [3] of 35.8 µM.

Take `Cc1ccc(S(=O)(=O)n2c(CN3C(=O)c4ccccc4C3=O)nc3cc(Cl)c(Cl)cc32)cc1`: in assay [1], the Selectivity index is recorded as 180. The IC50 in assay [2] was 0.5 µM. Also, the midpoint of cytotoxicity in assay [3], the CC50, lay at 90 µM.
